Measured values as given in ChEMBL document CHEMBL4017517, “Small Molecule Inhibitors Simultaneously Targeting Cancer Metabolism and Epigenetics: Discovery of Novel Nicotinamide Phosphoribosyltransferase (NAMPT) and Histone Deacetylase (HDAC) Dual Inhibitors” (J Med Chem, 2017).
Active and inactive are the calls of the source. The calls are words filed in the database; no cut-off is given here.

Assays:
[1] = Terminal half life in Sprague-Dawley rat at 2 mg/kg, ip; format: ADME, organism-based; details: in vivo, read-out: beta t1/2 (converted)
Method in brief: (§1)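 Sprague-Dawley rats given a single ip dose of 2 mg/kg. Plasma concentration–time profile used to derive terminal half-life, Cmax, plasma clearance and Vss.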

HCT-116 [2] = assay: Induction of autophagy in human HCT116 cells assessed as increase in LC3-2 level at 5 uM after 48 to 72 hrs by Western blot analysis; format: functional, cell-based
Method in brief: (§2)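 HCT116 cells exposed to 5 μM for 24, 48 and 72 h; DMSO control. Lysed in RIPA on ice, cleared 12000 × g. 30 μg protein per lane on SDS-PAGE, transferred to PVDF, blocked in 5% BSA. Probed overnight at 4 °C for LC3-II and P-62, then secondary antibody 1.5 h. Infrared imaging detection with quantification.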

[3] = Plasma clearance in Sprague-Dawley rat at 2 mg/kg, ip; format: ADME, organism-based; method in brief: as §1
Histone deacetylase 8 = target: T1, Histone deacetylase 8 (Homo sapiens, UniProt Q9BY41); assay: Inhibition of GST tagged full length human recombinant HDAC8 (H90 to 30H) expressed in Baculovirus infected Sf9 insect cells using Ac-Leu-Gly-Lys(Tfa)-AMC as substrate preincubated for 5 mins followed by substrate addition measured after 30 mins by fluorescence assay
T1 sequence (Q9BY41 whole entry): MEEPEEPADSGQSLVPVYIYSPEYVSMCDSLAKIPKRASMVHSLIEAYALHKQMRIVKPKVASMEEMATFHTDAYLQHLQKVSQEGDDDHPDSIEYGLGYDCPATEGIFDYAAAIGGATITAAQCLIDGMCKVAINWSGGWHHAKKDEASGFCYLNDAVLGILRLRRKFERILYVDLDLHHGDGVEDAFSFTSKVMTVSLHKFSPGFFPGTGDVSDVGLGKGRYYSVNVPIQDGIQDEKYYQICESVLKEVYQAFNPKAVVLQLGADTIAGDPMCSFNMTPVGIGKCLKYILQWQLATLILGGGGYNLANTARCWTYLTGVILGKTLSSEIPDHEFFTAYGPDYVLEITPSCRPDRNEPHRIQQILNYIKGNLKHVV

Homo sapiens = species: Homo sapiens; assay: Inhibition of HDAC in human HCT116 cells assessed as increase in acetylated histone H3 level after 24 hrs by Western blot analysis; format: cell-based
Method in brief: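 HCT116 cells treated at 1 and 5 μM for 24 h; DMSO-volume control. PBS-washed, RIPA-lysed on ice 30 min, centrifuged 12000 × g 15 min at 4 °C. 30 μg protein separated by SDS-PAGE, blotted to PVDF, blocked 5% BSA 2 h. Incubated with acetyl-histone H3 or H4 primary antibody overnight at 4 °C, then secondary antibody; infrared imaging.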

Histone deacetylase 1 [4] = target: T2, Histone deacetylase 1 (Homo sapiens, UniProt Q13547); assay: Inhibition of human recombinant HDAC1 (1 to 482 residues) expressed in Baculovirus using Ac-Leu-Gly-Lys(Ac)-AMC as substrate after 3 hrs by fluorescence assay
HCT-116 [5] = assay: Induction of apoptosis in human HCT116 cells assessed as late apoptotic cells at 5 uM after 72 hrs by Annexin V-FITC/propidium iodide staining-based flow cytometric analysis (reference value: 3.33%); format: functional
Method in brief: (§3)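 HCT116 cells seeded at 5×10^5 cells/mL in six-well plates, treated at 5 μM for 72 h alongside vehicle. Cells trypsinized, washed twice in cold PBS, and resuspended in 1× binding buffer. Stained with annexin V-FITC 15 min at room temperature, then PI 15 min in dark, then flow cytometry.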

HCT-116 [6] = assay: cells; format: functional, cell-based; details: Homo sapiens, HCT-116, 72 h
HCT-116 [7] = assay: animal or person; format: functional, Homo sapiens; details: Mus musculus, HCT-116, ip, read-out: TGI
Histone deacetylase 1 [8] = target: T2, Histone deacetylase 1; assay: Inhibition of human recombinant HDAC1 (1 to 482 residues) expressed in Baculovirus using Ac-Leu-Gly-Lys(Ac)-AMC as substrate preincubated for 5 mins followed by substrate addition measured after 30 mins by fluorescence assay
Histone deacetylase 4 = Histone deacetylase 4 (Homo sapiens, UniProt P56524); assay: Inhibition of GST tagged human recombinant HDAC4 (H86 to 31G) expressed in Baculovirus infected Sf9 insect cells using Ac-Leu-Gly-Lys(Tfa)-AMC as substrate preincubated for 5 mins followed by substrate addition measured after 30 mins by fluorescence assay
HCT-116 [9] = assay: Induction of autophagy in human HCT116 cells assessed as increase in LC3-2 level at 5 uM after 24 hrs by Western blot analysis; format: functional, cell-based; method in brief: as §2
HCT-116 [10] = assay: Induction of apoptosis in human HCT116 cells assessed as necrotic cells at 5 uM after 72 hrs in presence of autophagy inhibitor wortmannin by Annexin V-FITC/propidium iodide staining-based flow cytometric analysis (reference value: 1.25%); format: functional
Rattus norvegicus = assay: Volume of distribution at steady state in Sprague-Dawley rat at 2 mg/kg, ip; format: ADME, organism-based; details: in vivo; method in brief: as §1
HCT-116 [11] = assay: Induction of apoptosis in human HCT116 cells assessed as late apoptotic cells at 5 uM after 72 hrs in presence of autophagy inhibitor wortmannin by Annexin V-FITC/propidium iodide staining-based flow cytometric analysis (reference value: 3.33%); format: functional
MDA-MB-231 = assay: cells; format: functional, cell-based; details: Homo sapiens, MDA-MB-231, 72 h
HCT-116 [12] = assay: Induction of apoptosis in human HCT116 cells assessed as necrotic cells at 5 uM after 72 hrs by Annexin V-FITC/propidium iodide staining-based flow cytometric analysis (reference value: 1.25%); format: functional; method in brief: as §3
[13] = target: Histone deacetylase 3/NCoR1 (Homo sapiens, UniProt O15379); assay: Inhibition of human recombinant HDAC3/GST tagged NCOR1 (397 to 503 residues) expressed in insect cells using Ac-Leu-Gly-Lys(Ac)-AMC as substrate preincubated for 5 mins followed by substrate addition measured after 30 mins by fluorescence assay
[14] = target: Nicotinamide phosphoribosyltransferase (Homo sapiens, UniProt P43490); details: 10 uM
HCT-116 [15] = assay: Induction of autophagy in human HCT116 cells assessed as decrease in P-62 level at 5 uM after 24 to 72 hrs by Western blot analysis; format: functional, cell-based; method in brief: as §2
HCT-116 [16] = assay: Cell cycle arrest in human HCT116 cells assessed as accumulation at G2 phase at 1 uM after 48 hrs by propidium iodide staining based flow cytometry (reference value: 5%); format: functional
HCT-116 [17] = assay: Induction of apoptosis in human HCT116 cells assessed as early apoptotic cells at 5 uM after 72 hrs by Annexin V-FITC/propidium iodide staining-based flow cytometric analysis (reference value: 7.82%); format: functional; method in brief: as §3
Histone deacetylase 2 = Histone deacetylase 2 (Homo sapiens, UniProt Q92769)
Histone deacetylase 2, sequence (Q92769 whole entry): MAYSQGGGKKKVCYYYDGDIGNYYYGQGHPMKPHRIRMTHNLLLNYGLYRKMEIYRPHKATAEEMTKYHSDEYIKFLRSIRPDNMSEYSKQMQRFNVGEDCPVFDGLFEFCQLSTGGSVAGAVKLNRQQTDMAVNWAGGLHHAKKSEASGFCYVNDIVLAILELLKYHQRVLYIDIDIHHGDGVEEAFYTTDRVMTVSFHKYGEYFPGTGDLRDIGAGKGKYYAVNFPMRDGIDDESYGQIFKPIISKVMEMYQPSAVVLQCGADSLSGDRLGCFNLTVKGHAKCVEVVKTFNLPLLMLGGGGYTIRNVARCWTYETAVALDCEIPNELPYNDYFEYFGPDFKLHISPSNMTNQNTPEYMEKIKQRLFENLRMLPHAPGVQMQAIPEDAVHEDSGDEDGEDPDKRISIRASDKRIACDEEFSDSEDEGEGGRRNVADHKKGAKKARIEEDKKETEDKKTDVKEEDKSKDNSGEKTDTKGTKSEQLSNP

T2 sequence (Q13547 whole entry, the tested form may be a part): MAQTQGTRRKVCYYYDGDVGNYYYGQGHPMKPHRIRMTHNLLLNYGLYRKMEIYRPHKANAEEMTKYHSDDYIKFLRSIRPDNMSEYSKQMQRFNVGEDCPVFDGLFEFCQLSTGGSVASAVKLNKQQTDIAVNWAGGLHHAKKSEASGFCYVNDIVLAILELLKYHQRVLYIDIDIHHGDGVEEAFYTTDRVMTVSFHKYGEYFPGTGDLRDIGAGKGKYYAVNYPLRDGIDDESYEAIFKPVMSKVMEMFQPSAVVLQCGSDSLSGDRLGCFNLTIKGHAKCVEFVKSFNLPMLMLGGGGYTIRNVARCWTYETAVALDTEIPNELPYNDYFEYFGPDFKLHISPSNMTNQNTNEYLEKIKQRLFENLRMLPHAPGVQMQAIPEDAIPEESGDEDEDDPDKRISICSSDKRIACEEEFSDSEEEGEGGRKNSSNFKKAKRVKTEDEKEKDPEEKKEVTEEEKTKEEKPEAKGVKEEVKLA
Histone deacetylase 3/NCoR1, sequence (O15379 whole entry, the tested form may be a part): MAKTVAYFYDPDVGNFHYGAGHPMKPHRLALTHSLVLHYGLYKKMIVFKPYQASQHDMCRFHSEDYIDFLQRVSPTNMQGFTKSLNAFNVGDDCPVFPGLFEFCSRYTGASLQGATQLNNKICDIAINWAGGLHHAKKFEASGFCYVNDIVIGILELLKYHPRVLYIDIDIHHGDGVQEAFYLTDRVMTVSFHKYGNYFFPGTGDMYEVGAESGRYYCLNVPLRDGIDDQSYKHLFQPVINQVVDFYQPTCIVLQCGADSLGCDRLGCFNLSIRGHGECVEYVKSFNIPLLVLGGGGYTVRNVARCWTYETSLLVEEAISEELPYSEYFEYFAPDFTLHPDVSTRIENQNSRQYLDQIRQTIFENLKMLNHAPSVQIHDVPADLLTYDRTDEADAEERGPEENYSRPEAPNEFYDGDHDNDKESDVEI
Histone deacetylase 3/NCoR1, sequence (O75376 whole entry, further chain, the tested form may be a part): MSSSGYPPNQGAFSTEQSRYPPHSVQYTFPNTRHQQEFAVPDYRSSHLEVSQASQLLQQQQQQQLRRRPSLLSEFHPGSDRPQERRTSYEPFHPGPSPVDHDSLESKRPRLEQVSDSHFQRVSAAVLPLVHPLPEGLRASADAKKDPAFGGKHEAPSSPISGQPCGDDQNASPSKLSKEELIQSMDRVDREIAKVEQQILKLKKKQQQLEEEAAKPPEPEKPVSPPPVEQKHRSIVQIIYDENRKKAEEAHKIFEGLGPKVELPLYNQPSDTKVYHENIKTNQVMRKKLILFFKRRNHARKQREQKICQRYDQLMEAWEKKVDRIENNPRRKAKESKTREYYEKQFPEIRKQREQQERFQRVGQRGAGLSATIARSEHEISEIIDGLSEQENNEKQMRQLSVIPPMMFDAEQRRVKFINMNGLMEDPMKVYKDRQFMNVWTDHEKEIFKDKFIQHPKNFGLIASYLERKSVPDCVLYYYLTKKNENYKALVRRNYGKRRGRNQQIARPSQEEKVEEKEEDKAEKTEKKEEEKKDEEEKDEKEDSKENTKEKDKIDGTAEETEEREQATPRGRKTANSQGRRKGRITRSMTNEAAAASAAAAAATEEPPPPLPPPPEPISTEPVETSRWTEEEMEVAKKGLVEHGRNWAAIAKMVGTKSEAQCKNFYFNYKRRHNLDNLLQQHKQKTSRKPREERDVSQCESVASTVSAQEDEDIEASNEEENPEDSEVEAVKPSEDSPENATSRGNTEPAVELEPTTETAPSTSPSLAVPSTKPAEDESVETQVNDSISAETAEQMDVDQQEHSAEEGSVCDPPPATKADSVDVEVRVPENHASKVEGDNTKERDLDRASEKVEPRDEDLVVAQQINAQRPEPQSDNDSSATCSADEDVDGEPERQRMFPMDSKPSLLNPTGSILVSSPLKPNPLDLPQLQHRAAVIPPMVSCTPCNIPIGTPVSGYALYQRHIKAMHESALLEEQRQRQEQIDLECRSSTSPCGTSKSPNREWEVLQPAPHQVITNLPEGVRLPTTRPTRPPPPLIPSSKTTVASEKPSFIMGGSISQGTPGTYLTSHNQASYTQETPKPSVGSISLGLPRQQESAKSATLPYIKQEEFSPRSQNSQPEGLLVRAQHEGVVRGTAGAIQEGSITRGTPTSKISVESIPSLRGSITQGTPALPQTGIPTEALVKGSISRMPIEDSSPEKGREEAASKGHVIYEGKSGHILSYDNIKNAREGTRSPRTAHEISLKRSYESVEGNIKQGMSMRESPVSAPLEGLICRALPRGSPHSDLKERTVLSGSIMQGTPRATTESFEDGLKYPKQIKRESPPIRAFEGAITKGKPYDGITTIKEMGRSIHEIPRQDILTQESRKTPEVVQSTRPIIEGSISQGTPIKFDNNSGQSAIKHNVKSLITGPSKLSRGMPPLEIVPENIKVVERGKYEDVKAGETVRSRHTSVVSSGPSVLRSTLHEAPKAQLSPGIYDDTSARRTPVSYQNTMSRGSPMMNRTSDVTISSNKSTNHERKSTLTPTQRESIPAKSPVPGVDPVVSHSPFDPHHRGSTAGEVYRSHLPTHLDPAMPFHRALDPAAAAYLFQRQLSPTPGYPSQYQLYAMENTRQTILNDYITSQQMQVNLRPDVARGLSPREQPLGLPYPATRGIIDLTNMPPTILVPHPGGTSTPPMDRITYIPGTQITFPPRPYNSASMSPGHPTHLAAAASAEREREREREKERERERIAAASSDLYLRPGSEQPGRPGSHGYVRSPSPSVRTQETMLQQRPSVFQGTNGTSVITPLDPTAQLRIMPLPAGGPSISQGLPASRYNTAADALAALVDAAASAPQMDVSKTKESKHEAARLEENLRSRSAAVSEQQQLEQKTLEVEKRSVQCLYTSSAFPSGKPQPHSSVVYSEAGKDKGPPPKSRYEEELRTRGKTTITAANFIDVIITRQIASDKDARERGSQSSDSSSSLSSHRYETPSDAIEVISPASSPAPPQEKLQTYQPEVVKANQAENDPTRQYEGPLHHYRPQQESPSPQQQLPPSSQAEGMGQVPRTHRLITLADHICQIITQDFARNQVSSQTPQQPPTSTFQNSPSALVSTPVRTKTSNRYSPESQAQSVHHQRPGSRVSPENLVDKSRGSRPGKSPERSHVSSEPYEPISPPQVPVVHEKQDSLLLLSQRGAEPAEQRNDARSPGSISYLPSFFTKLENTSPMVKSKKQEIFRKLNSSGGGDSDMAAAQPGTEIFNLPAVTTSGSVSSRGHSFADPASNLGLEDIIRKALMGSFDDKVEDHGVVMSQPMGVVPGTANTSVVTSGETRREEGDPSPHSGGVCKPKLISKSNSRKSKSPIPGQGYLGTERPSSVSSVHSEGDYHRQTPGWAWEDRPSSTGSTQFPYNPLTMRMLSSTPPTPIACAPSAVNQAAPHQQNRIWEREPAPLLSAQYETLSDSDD
Nicotinamide phosphoribosyltransferase, sequence (P43490 whole entry, looked up): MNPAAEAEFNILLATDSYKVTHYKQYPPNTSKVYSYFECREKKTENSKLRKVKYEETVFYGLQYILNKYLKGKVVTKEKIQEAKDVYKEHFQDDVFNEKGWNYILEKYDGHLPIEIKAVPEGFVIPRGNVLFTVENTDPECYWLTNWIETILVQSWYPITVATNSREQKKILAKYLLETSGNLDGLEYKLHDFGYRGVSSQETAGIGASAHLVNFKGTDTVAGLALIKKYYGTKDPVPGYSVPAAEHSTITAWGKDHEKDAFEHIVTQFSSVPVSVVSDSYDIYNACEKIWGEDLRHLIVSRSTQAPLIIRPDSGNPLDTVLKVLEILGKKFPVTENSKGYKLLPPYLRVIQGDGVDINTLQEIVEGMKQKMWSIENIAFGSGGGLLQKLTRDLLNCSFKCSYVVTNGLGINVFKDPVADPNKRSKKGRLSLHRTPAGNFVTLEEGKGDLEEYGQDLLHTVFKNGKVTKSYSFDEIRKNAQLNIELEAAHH

half-life [1]: 108 min
CL/F [3]: 103 mL/min/kg
IC50 (Histone deacetylase 8): > 100 µM
IC50 (Histone deacetylase 1 [4]): 24 nM
IC50 (HCT-116 [6]): 2400 nM
IC50 (Histone deacetylase 1 [8]): 55 nM
IC50 (Histone deacetylase 4): > 100 µM
Vdss (Rattus norvegicus): 6229 mL/kg
IC50 (MDA-MB-231): 10 µM
IC50 [13]: 1870 nM
ΔTm [14]: 1.58 °C
IC50 (Histone deacetylase 2): 75 nM
Compound: Nc1ccccc1NC(=O)c1ccc(Cn2cc(-c3ccc(C(=O)NCc4cccnc4)cc3)nn2)cc1
Activity (HCT-116 [2]): inactive
inhibition (Homo sapiens): Active
Activity (HCT-116 [5]): 21.84%
inhibition in vivo at 25 mg/kg (HCT-116 [7]): 69%
Activity (HCT-116 [9]): Active
Activity (HCT-116 [10]): 2.19%
Activity (HCT-116 [11]): 15.22%
Activity (HCT-116 [12]): 2.43%
Activity (HCT-116 [15]): Active
Activity (HCT-116 [16]): 19%
Activity (HCT-116 [17]): 22.15%
